How the values were obtained:
[1] = biological target: T1, Angiotensin-converting enzyme (Rattus norvegicus, UniProt P47820); test: Inhibitory activity against angiotensin I converting enzyme
T1 sequence (P47820 whole entry): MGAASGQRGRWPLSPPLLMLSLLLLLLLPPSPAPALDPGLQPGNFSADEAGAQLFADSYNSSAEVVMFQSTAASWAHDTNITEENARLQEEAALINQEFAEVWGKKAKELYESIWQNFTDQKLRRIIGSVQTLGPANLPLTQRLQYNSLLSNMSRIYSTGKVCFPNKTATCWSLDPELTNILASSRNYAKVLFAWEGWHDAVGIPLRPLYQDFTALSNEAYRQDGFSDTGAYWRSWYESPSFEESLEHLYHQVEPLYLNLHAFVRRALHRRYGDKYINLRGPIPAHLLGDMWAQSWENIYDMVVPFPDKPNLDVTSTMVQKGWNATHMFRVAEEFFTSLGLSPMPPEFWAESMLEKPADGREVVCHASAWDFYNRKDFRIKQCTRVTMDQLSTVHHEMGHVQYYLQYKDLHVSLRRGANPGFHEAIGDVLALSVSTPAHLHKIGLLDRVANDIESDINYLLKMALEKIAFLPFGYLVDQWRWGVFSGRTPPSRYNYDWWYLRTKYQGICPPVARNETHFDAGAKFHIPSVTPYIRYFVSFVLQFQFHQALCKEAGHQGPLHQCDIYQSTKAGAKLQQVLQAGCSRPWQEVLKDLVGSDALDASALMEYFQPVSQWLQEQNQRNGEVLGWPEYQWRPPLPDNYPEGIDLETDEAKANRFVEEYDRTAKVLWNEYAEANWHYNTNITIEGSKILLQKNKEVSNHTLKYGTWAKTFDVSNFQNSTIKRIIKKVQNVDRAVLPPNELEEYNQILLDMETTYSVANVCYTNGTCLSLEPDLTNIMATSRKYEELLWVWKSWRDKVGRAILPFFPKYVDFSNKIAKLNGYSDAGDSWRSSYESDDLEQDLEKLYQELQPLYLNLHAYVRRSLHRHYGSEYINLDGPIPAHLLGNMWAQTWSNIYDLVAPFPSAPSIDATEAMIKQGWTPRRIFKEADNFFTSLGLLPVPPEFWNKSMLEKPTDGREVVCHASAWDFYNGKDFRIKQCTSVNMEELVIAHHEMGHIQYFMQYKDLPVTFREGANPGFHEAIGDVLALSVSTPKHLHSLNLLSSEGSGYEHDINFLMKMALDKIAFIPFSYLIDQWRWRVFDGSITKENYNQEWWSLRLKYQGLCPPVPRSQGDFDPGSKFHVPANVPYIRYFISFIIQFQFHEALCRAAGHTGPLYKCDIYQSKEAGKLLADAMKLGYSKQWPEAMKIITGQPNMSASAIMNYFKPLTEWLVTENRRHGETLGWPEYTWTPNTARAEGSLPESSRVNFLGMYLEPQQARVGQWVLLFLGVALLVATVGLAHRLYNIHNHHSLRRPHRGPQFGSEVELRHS
How it was run: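 Rat testis enzyme purified to homogeneity, 0.02 pmol/100 µL final, preincubated 15 min at 37 °C with varied inhibitor levels in 50 mM Tris-HCl pH 8.0. N-Cbz-Phe-His-Leu then added to 0.05 mM final and run 15 min. Stopped with 2 M NaOH, His-Leu measured fluorimetrically (ex 365, em 495 nm) against a His-Leu calibration curve. IC50 as mean ± SEM of three independent determinations, each in triplicate.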

Neprilysin = biological target: T2, Neprilysin (Oryctolagus cuniculus, UniProt P08049); test: Inhibitory activity was tested against neutral endopeptidase
T2 sequence (P08049 whole entry): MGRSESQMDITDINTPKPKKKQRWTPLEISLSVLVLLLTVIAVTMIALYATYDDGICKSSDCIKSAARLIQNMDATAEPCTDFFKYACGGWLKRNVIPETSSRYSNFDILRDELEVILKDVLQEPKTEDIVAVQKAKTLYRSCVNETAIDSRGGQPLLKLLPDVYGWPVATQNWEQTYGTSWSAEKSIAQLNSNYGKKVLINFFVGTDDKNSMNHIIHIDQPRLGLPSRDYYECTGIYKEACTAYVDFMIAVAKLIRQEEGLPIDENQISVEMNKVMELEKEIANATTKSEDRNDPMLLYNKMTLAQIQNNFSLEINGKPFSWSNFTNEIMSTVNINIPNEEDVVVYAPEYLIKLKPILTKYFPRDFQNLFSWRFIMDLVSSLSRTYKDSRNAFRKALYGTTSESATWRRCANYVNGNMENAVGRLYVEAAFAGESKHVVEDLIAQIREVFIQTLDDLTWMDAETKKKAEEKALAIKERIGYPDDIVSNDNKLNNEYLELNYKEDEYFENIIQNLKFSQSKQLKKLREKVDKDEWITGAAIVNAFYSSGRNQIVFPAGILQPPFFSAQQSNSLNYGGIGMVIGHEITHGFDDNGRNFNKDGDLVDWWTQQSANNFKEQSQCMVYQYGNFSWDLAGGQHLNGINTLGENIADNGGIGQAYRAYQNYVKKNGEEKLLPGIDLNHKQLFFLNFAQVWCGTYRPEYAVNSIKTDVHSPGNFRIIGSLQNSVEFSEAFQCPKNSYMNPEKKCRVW
How it was run: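 Rabbit kidney enzyme purified to homogeneity, 1 pmol/100 µL final, preincubated 15 min at 25 °C with or without rising inhibitor concentrations in 50 mM Tris-HCl pH 7.4. [3H]Tyr-D-Ala2-Leu-enkephalin then added to 20 nM final and run 30 min. Stopped with 0.5 M HCl, tritiated metabolites separated on polystyrene beads. IC50 as mean ± SEM of three independent determinations, each in triplicate.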

| IC50 [1] [nM] | IC50 (Neprilysin) [nM] | SMILES |
| --- | --- | --- |
| 1.9 | 5.3 | CC[C@H](C)[C@H](S)C(=O)N[C@H](C(=O)N[C@@H](Cc1ccc(O)cc1)C(=O)O)C(C)C |
| 6.3 | 5.5 | C=C(C)[C@@H]1CC[C@]2(C(=O)N[C@H](C(=O)O)[C@@H](C)CC)CC[C@]3(C)[C@H](CC[C@@H]4[C@@]5(C)CC[C@H](O)C(C)(C)[C@@H]5CC[C@]43C)[C@@H]12 |
| 150 | 22 | C[C@H](NC(=O)[C@@H](S)Cc1ccccc1)C(=O)N1CCCC1 |
| 100 | 63 | CC(C)[C@H](NC(=O)[C@@H](S)Cc1ccccc1)C(=O)N1CC(O)CC1C(=O)O (stereo not given in full) |
| 1.7 | 24 | CC[C@@H](C)[C@H](NC(=O)[C@@H](S)Cc1ccccc1)C(=O)N1CCCC1C(=O)O (stereo not given in full) |
| 3.5 | 4.5 | CC[C@H](C)[C@H](NC(=O)[C@@H](S)c1ccccc1)C(=O)N[C@@H](Cc1ccc(O)cc1)C(=O)O |
| 2.5 | 3 | CC[C@H](C)[C@H](NC(=O)[C@@H](S)Cc1ccccc1)C(=O)N[C@@H](Cc1ccc(O)cc1)C(=O)O |
| 0.85 | 24 | CC(C)[C@H](NC(=O)[C@@H](S)Cc1ccccc1)C(=O)N1CCCC1C(=O)O (stereo not given in full) |
| 40 | 4 | C[C@H](NC(=O)[C@@H](S)Cc1ccccc1)C(=O)O |
| 4 | 3.6 | CC(C)[C@H](NC(=O)[C@@H](S)Cc1ccccc1)C(=O)N[C@@H](Cc1ccc(O)cc1)C(=O)O |
| 33 | 32 | CC[C@@H](C)[C@H](S)C(=O)N[C@H](C(=O)N[C@@H](Cc1ccc(O)cc1)C(=O)O)C(C)c1ccccc1 (stereo not given in full) |
| 44 | 23 | O=C(O)[C@H](Cc1ccccc1)NC(=O)[C@@H](S)Cc1ccccc1 |
| 4 | 2.8 | CCCC[C@H](NC(=O)[C@@H](S)Cc1ccccc1)C(=O)N[C@@H](Cc1ccc(O)cc1)C(=O)O |
| 0.35 | 20 | C[C@H](NC(=O)[C@@H](S)CCc1ccccc1)C(=O)N1CCCC1C(=O)O (stereo not given in full) |
| 7.9 | 50 | O=C(O)[C@H](Cc1c[nH]c2ccccc12)NC(=O)[C@H](Cc1ccccc1)NC(=O)[C@@H](S)Cc1ccccc1 |
| 0.4 | 5.3 | C[C@H](NC(=O)[C@@H](S)Cc1ccccc1)C(=O)N1C(C(=O)O)CC2CCCCC21 (stereo not given in full) |
| 34 | 100 | CC(OCc1ccccc1)[C@H](NC(=O)[C@@H](S)Cc1ccccc1)C(=O)N[C@@H](Cc1ccc(O)cc1)C(=O)O (stereo not given in full) |

Continued, compound first:

| SMILES | IC50 [1] [nM] | IC50 (Neprilysin) [nM] |
| --- | --- | --- |
| CC(c1ccccc1)[C@H](S)C(=O)N[C@H](C(=O)N1CCCC[C@H]1C(=O)O)C(C)C (stereo not given in full) | 110 | 180 |
| C[C@H](NC(=O)[C@@H](S)Cc1ccccc1)C(=O)N1CCCCC1C(=O)O (stereo not given in full) | 1.6 | 9.5 |
| CC(C)C[C@H](NC(=O)[C@@H](S)Cc1ccccc1)C(=O)N[C@@H](Cc1ccc(O)cc1)C(=O)O | 3 | 2.2 |
| CC(C)[C@H](NC(=O)[C@@H](S)CCc1ccccc1)C(=O)N[C@@H](Cc1ccc(O)cc1)C(=O)O | 1.6 | 10 |
| CC[C@@H](C)[C@H](NC(=O)[C@@H](S)C(C)C)C(=O)N[C@@H](Cc1ccc(O)cc1)C(=O)O | 0.26 | 1.4 |
| C[C@H](NC(=O)[C@H](S)Cc1ccccc1)C(=O)N1CCC[C@H]1C(=O)O | 25 | 1.3 |
| C[C@H](NC(=O)[C@H](Cc1ccccc1)NC(=O)[C@@H](S)Cc1ccccc1)C(=O)O | 7.1 | 2.3 |
| CC[C@H](C)[C@H](S)C(=O)N[C@@H](Cc1ccccc1)C(=O)N[C@@H](Cc1ccc(O)cc1)C(=O)O | 10 | 3.5 |
| O=C(O)[C@H](COCc1ccccc1)NC(=O)[C@H](Cc1ccccc1)NC(=O)[C@@H](S)Cc1ccccc1 | 12 | 50 |
| O=C(O)[C@H](Cc1ccc(O)cc1)NC(=O)[C@H](Cc1ccccc1)NC(=O)[C@@H](S)CCc1ccccc1 | 1.5 | 20 |
| CC[C@H](C)[C@H](NC(=O)[C@@H](S)C(C)C)C(=O)N1C(C(=O)O)CC2CCCCC21 (stereo not given in full) | 28 | 175 |
| C[C@H](NC(=O)[C@@H](S)Cc1ccccc1)C(=O)N1CCC[C@H]1C(=O)O | 0.3 | 3.8 |
| C[C@H](NC(=O)[C@H](Cc1ccccc1)NC(=O)CS)C(=O)O | 220 | 14 |
| O=C(NC1(C(=O)O)CCCC1)[C@H](Cc1ccccc1)NC(=O)[C@@H](S)Cc1ccccc1 | 30 | 45 |
| CC[C@H](C)[C@H](S)C(=O)N[C@H](C(=O)N1CCC[C@H]1C(=O)O)C(C)C | 0.58 | 190 |
| O=C(O)[C@H](CSCc1ccccc1)NC(=O)[C@H](Cc1ccccc1)NC(=O)[C@@H](S)Cc1ccccc1 | 14 | 40 |
| CC[C@H](C)[C@H](S)C(=O)N[C@@H](C)C(=O)N1c2ccccc2CC1C(=O)O (stereo not given in full) | 3.3 | 180 |
| CC(C)(NC(=O)[C@@H](S)CCc1ccccc1)C(=O)N1CCCC1C(=O)O (stereo not given in full) | 1.6 | 46 |
| CC[C@@H](C)[C@H](NC(=O)[C@@H](S)c1ccccc1)C(=O)N1CCCC1C(=O)O (stereo not given in full) | 28 | 130 |
| O=C(O)[C@H](Cc1ccc(O)cc1)NC(=O)[C@H](Cc1ccccc1)NC(=O)[C@@H](S)Cc1ccccc1 | 5.6 | 2.9 |
| O=C(O)C1CCCN1C(=O)[C@H](Cc1ccccc1)NC(=O)[C@@H](S)Cc1ccccc1 (stereo not given in full) | 1.1 | 30 |
| O=C(O)[C@H](Cc1cccc2ccccc12)NC(=O)[C@H](Cc1ccccc1)NC(=O)[C@@H](S)Cc1ccccc1 | 50 | 120 |
| CC[C@@H](C)[C@H](NC(=O)[C@@H](S)C(C)OCc1ccccc1)C(=O)N[C@@H](Cc1ccc(O)cc1)C(=O)O (stereo not given in full) | 7.1 | 4.1 |
